Results collected from several papers.
Compare with care: the assays were run in different laboratories.
Target: Serine/threonine-protein kinase Nek6 (NEK6, Homo sapiens, UniProt Q9HC98)

| Compound | effect on | mode | method | tested at | quantity | result |
| --- | --- | --- | --- | --- | --- | --- |
| Cc1cc(-n2nc(Cc3cc(F)cc(C(F)(F)F)c3)nc2C)ccc1C(N)=O | cell-free assay |  | competition with immobilised ligand | 1 µM | remaining binding | 95% |
| O=C1NC(=O)c2cc(Nc3ccc(F)cc3)c(Nc3ccc(F)cc3)cc21 | cell-free assay |  |  | 0.5 µM | remaining signal | 109% |
| FC(F)(F)Oc1cccc(-c2cnc3ccc(-c4ccncc4)nn23)c1 | enzyme activity | inhibitor | radiometric | 1 µM | activity vs control | 92% |
| CC/C(=N\NC(=O)NCc1cccc(O)c1)c1ccc(O)c(C)c1O | enzyme activity | inhibitor |  | 0.1 µM | inhibition | 0.2% |
| Nc1ncnc2occ(-c3ccc(NC(=O)Nc4cc(C(F)(F)F)ccc4F)cc3)c12 | cell-free assay | inhibitor |  | 20 µM | remaining signal | 0.15% |
| CCN(CC)CCNC(=O)c1c(C)[nH]c(/C=C2\C(=O)Nc3ccc(F)cc32)c1C | enzyme activity | inhibitor |  | 0.3 µM | inhibition | -14% |
| CCOCCn1cc(C(=O)Nc2ccc(-n3nc(-c4cccnc4)cc3C(F)(F)F)cn2)ccc1=O | cell-free assay |  | competition with immobilised ligand | 1 µM | remaining binding | 96% |
| CNC(=O)c1cc(Oc2ccc(NC(=O)Nc3ccc(Cl)c(C(F)(F)F)c3)cc2)ccn1 | enzyme activity | inhibitor |  | 0.3 µM | inhibition | -13% |
| CN(c1ncccc1CNc1nc(Nc2ccc3c(c2)CC(=O)N3)ncc1C(F)(F)F)S(C)(=O)=O | enzyme activity | inhibitor |  | 1 µM | inhibition | 11.8% |
| C[C@H](c1ccnc(Nc2nc3ccc(-c4cc(N(C)C)ncn4)cc3[nH]2)c1)N1CCN(C(=O)CC(F)(F)F)CC1 | cell-free assay |  | competition with immobilised ligand | 0.1 µM | remaining binding | 83% |
| Cc1cc(NC(=O)c2cccc3cc(-c4cccc5[nH]nc(N)c45)ccc23)ccc1F | enzyme activity | inhibitor |  | 0.1 µM | activity vs control | 99% |
| Cc1ccc(NC(=O)c2ccc(C)c(C(F)(F)F)c2)cc1C#Cc1nn(C2CCC(O)CC2)c2ncnc(N)c12 (centres unmarked) | cell-free assay |  |  | 10 µM | remaining signal | 98% |
| COc1cc2ncnc(Nc3ccc(Oc4ccccc4)cc3C)c2cc1OC | enzyme activity | inhibitor |  | 1 µM | inhibition | -8% |
| CCCCN(CCCC)C(=O)CN1C[C@H](c2cc(OC)c3c(c2)OCO3)[C@@H](C(=O)O)[C@@H]1CC(C)(C)CCC | cell-free assay |  | competition with immobilised ligand | 1 µM | remaining binding | 100% |
